# Source: ChEMBL document CHEMBL1121618, “Thymidine phosphorylase. Substrate specificity for 5-substituted 2'-deoxyuridines” (J Med Chem, 1980)
# Assay: Ratio of Vmax to that of dThd (Vmax = 0.14)
# In short: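 Continuous UV assay of phosphorolysis by a dThd phosphorylase preparation. Initial rates were followed at each nucleoside's Δλmax, the wavelength of maximal nucleoside/base absorbance difference determined per substrate, and converted using Δεmax. Nucleoside was varied from 60–320 μM in 0.1 M potassium phosphate (pH 6.0) with limiting enzyme at 25.0 °C. Vmax was expressed relative to dThd in the same assay.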
row,SMILES,Vmax
1,CCc1cn([C@H]2C[C@H](O)[C@@H](CO)O2)c(=O)[nH]c1=O,0.79
2,O=c1[nH]c(=O)n([C@H]2C[C@H](O)[C@@H](CO)O2)cc1CO,0.6
3,O=c1[nH]c(=O)n([C@H]2C[C@H](O)[C@@H](CO)O2)cc1Br,3.51
4,O=c1[nH]c(=O)n([C@H]2C[C@H](O)[C@@H](CO)O2)cc1Cl,4.2
5,C=CCc1cn([C@H]2C[C@H](O)[C@@H](CO)O2)c(=O)[nH]c1=O,0.76
6,O=Cc1cn([C@H]2C[C@H](O)[C@@H](CO)O2)c(=O)[nH]c1=O,1.46
7,C/C=C/c1cn([C@H]2C[C@H](O)[C@@H](CO)O2)c(=O)[nH]c1=O,0.57
8,O=c1[nH]c(=O)n([C@H]2C[C@H](O)[C@@H](CO)O2)cc1C(F)(F)F,8.53
9,O=c1ccn([C@H]2C[C@H](O)[C@@H](CO)O2)c(=O)[nH]1,0.88
10,O=c1[nH]c(=O)n([C@H]2C[C@H](O)[C@@H](CO)O2)cc1F,3.42
11,Cc1cn([C@H]2C[C@H](O)[C@@H](CO)O2)c(=O)[nH]c1=O,1
12,N#Cc1cn([C@H]2C[C@H](O)[C@@H](CO)O2)c(=O)[nH]c1=O,0.74
13,O=c1[nH]c(=O)n([C@H]2C[C@H](O)[C@@H](CO)O2)cc1I,3.85
